Residue numbers refer to the chain shown, from its start. Values joined by “and” are separate entries in the source; they are usually repeats but may differ in a detail not shown here. Equal values may be shown once. Read-outs that look alike come from different tables or passages of the source.
How the values were obtained:
EAAC1 [1] = molecular target: T1, EAAC1 (Rattus norvegicus, UniProt P51907); test: Whole-cell current recording of EAAC1WT expressed in HEK 293T cells; type: cell-based; details: for effect on anion current when applied alone: 100 μM applied alone, intracellular SCN−
T1 sequence (P51907 1-523): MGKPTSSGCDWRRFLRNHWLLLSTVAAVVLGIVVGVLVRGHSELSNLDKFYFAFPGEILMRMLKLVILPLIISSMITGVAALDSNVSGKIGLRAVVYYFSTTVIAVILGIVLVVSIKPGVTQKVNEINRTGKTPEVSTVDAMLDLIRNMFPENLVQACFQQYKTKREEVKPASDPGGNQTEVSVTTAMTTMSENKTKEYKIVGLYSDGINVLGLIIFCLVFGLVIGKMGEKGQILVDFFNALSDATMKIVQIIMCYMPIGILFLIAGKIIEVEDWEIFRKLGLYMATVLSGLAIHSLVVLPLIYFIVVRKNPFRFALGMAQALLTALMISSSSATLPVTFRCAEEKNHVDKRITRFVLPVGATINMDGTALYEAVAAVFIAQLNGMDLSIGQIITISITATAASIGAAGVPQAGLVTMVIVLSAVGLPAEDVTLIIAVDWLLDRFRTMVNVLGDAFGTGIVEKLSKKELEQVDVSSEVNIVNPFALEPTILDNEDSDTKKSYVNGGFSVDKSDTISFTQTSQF
Outline: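 HEK 293T cells transfected with EAAC1 plasmid plus RFP DNA (JetPRIME) and used at least 24 h later; whole-cell patch clamp held at 0 mV. Ki came from test-compound dose-response curves of glutamate-induced anion current at 20, 50 and 100 μM L-glutamate (forward mode: 140 mM NaCl outside, 140 mM KSCN pipette). Reverse mode used KSCN outside with NaCl + 10 mM L-Glu in the pipette. Homoexchange used NaCl + 1 mM L-glutamate outside with NaSCN + 10 mM L-glutamate in the pipette.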

EAAC1R446Q = molecular target: T2, EAAC1R446Q (Rattus norvegicus, UniProt P51907, R446Q); test: Whole-cell current recording of EAAC1 with the R446Q mutation, exchange mode; type: cell-based; details: application of 1 mM L-glutamate or 0.2 mM TBOA; NaSCN pipette; 0 mV
T2 sequence (P51907 1-523 R446Q): T1 sequence (P51907 1-523) with R446Q

glutamate transport = details: cited from earlier work
[2] = physiological conditions; cited from earlier work
EAAC1 [3] = molecular target: T1, EAAC1; test: Pre-incubation / rapid solution exchange experiment; type: cell-based
Outline: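 Transfected HEK 293T cells, whole-cell at 0 mV; bath 140 mM NaMES, pipette 140 mM KSCN. Test compound (3, 20 or 100 μM) applied 2 s by solution exchange, then rapid washout with simultaneous switch to 1 mM L-glutamate (~10 ms exchange resolution, ~100 mbar). Responses normalised to a 100 μM glutamate control, n = 3; observed rate constants taken as 1/τ.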

EAAC1 [4] = molecular target: T1, EAAC1; test: Laser-pulse photolysis of MNI-caged glutamate, pre-steady-state kinetics; type: cell-based
Outline: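 HEK 293T cells co-transfected with EAAC1 and RFP plasmids, used ≥24 h later; whole-cell clamp at 0 mV. 1 mM MNI-caged L-glutamate pre-applied 4 s, then ~5 ns 355 nm pulse releasing ~60–100 μM glutamate; 160 ms at 50 kHz, ±10 μM test compound. Bath 140 mM NaMES; pipette 140 mM KMES (transport) or KSCN (anion). Exponential fits→decay rate constants.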

[5] = pKa of the 3-hydroxyl-Δ2-isoxazoline group; type: physicochemical; details: pH 7.3, based on its pKa
[6] = cited from earlier work
[7] = test system: glutamate transporters in synaptosomes prepared from rat brains; details: (+)-HIP-B eutomer versus (−)-HIP-B; cited from earlier work

Structure (SMILES)	effect on anion current when applied alone (EAAC1 [1]; 0 mV)	current induced in EAAC1R446Q (EAAC1R446Q)	apparent affinity for inhibition of glutamate transport (glutamate transport)	neurotoxicity [2]	transport current when applied alone (EAAC1 [1]; 100 μM, NaMES extracellular, KMES pipette, 0 mV)	alleviation of TBOA (1 μM) inhibition of leak anion current (EAAC1 [1]; any concentration tested, up to 70 μM, in the presence of 1 μM TBOA)	Ki (EAAC1 [1]; read-out: Ki value (range used for estimate), approximate value in discussion)	Ki (EAAC1 [1]; read-out: inhibition constant Ki, glutamate-induced anion current, forward transport mode, 20 μM glutamate, n = 3, 0 mV, KSCN pipette)	Ki (EAAC1 [1]; read-out: inhibition constant Ki, glutamate-induced anion current, forward transport mode, 100 μM glutamate, n = 3, 0 mV, KSCN pipette)	Ki (EAAC1 [1]; read-out: inhibition constant in the reverse transport mode, 20 μM glutamate, n = 3, reverse transport mode)	bimolecular rate constant for binding (EAAC1 [3]; estimated from Ki in the 20 μM range and dissociation on the 50 ms time scale)	time scale of binding at the relevant concentration range (EAAC1 [3]; estimated from bimolecular rate constant)	time for full reversal of inhibition (EAAC1 [3]; washout)	time scale of dissociation from binding site (EAAC1 [3]; washout experiment)	effect on peak of transient anion current (EAAC1 [4]; anion conducting mode)	effect on decay time constants τfast and τslow of transient transport current (EAAC1 [4]; forward transport mode)	fraction in neutral form [5]	pKa of the 3-hydroxyl-Δ2-isoxazoline group [6]	eudismic ratio, inhibition of [3H]D-aspartate uptake [7]	time constant for activation of anion current by glutamate (EAAC1 [3]; 1 mM glutamate, no inhibitor, limited by solution exchange)
N[C@H](C(=O)O)[C@H](OCc1ccccc1)C(=O)O (racemic) [TBOA, DL-threo-β-benzyloxyaspartic acid]	generated outward current	< 5 pA	sub-μM range	neurotoxic																
O=C(O)[C@H]1NC[C@@H]2C(O)=NO[C@@H]21 [(+)-HIP-B, (+)-(3aS,6S,6aS)-3-Hydroxy-4,5,6,6a-tetrahydro-3aH-pyrrolo[3,4-d]isoxazole-6-carboxylic acid]	did not induce or inhibit anion current				did not elicit transport current	unable to alleviate the TBOA effect	~20 µM	8.7 ± 1.5 µM	9.2 ± 1.2 µM	23.2 ± 2.5 µM	~10^6 M^−1s^−1	20 to 50 ms	≤ 500 ms	50 to 60 ms and ~50 ms	inhibited strongly	virtually unaffected	less than 1%	5.1	10	
N[C@@H](CCC(=O)O)C(=O)O [glutamate, L-glutamate, reference compound]		< 5 pA																		7 ± 2 ms
